The list is not random: actives were taken first. Their share in the collection is about 4.5%.
TAAR1 antag: antagonists of human TAAR1. Q96RJ0. CHO RD-HGA16 TAAR1, Fluo-8 calcium fluorescence, antagonist. inhibition, % at 3 µM. hit rate 1.5% among 360,000. AID 624466;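 active = inhibition above a per-plate cutoff, the mean inhibition of test compounds on that plate plus 3 SD, cut at about 49% in these data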;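 also: 0% = DMSO plus EC80 beta-PEA response and 100% = DMSO alone without agonist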
Target sequence (Q96RJ0 whole entry, looked up): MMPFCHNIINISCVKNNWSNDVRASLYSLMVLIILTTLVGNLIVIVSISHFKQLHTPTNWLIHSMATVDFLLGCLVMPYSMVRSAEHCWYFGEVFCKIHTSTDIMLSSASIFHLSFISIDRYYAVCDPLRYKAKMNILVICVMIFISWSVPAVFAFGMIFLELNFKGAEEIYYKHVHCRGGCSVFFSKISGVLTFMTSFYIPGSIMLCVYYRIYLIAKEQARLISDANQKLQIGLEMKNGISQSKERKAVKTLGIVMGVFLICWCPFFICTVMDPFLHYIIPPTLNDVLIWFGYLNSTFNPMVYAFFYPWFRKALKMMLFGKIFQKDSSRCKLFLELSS
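Test system – hTAAR1-expressing CHO RD-HGA16 cells, Gα16-coupled · Also added – β-PEA at EC80 concentration, post-compound challenge · Compound – 3 µM, single point · Incubation – dye loading 75 min at 37 °C, then 30 min room temperature · Measured by – Fluo-8 intracellular calcium dye fluorescence, real-time kinetic reads · Benchmarks – vehicle and agonist controls · Replicates – singlicate, one well per test compound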
GPR7 antag: human neuropeptides B/W receptor 1 antagonism; P48145; GPR7-expressing cells, fluorescence antagonist assay; inhibition, % at 4.4 µM; hit rate 1.1% among 290,000; in the data active = inhibition above about 16%, passing the limit was not always enough;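 also: cells stimulated with the agonist NPW; 0% = agonist with vehicle and 100% = vehicle without agonist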
Target sequence (P48145 whole entry, looked up): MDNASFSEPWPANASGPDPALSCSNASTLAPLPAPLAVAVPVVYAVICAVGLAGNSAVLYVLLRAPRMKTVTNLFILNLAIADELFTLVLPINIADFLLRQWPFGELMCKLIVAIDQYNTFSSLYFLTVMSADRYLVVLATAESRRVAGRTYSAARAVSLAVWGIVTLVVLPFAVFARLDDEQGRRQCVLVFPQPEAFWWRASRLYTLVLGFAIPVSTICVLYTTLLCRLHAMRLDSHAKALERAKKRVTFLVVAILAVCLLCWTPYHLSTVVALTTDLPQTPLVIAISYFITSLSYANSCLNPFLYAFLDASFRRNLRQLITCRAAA
TAAR1 agonist: agonists of human TAAR1; CHO RD-HGA16 TAAR1, Fluo-8 calcium fluorescence; vehicle wells 0%, saturating PEA agonist 100%; Q96RJ0; activation, % at 3 µM; hit rate 0.99% among 360,000; AID 624467;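 active = activation above the mean activation of all test compounds in the run plus 3 SD, cut at about 38% in these data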
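Benchmarks: low control DMSO, high control PEA (EC100); System: CHO RD-HGA16 cells carrying human TAAR1 plus Gα16; Detection: Fluo-8 fluorescence, 5 s baseline then 140 s kinetic read; Schedule: 17-24 h plating, Fluo-8 75 min 37 °C, 30 min RT; Read-out basis: % activation from peak over basal fluorescence ratio, DMSO-to-PEA scaled.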
OX1R antag-1: OX1R (human) antagonism; OX1R-expressing cells, FRET antagonist read-out; hit rate 1.8% among 330,000; inhibition, % at 6.6 µM; O43613; in the data active = inhibition mostly above about 38%, no sharp cut-off; inactive = mostly below about 40%;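 also: 0% = agonist challenge alone and 100% = reference antagonist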
CHO parental Ca: signal in parental CHO cells, OX1R antagonist counter-screen. parental CHO-K1, ATP-induced calcium, Fluo-8 fluorescence. inhibition, % at 5.6 µM. hit rate 0.63% among 330,000. AID 463079;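 active = inhibition above that plate's mean sample inhibition plus 3 SD, cut at about 26% in these data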;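 also: 0% = ATP-challenged DMSO wells and 100% = DMSO wells without ATP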
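Material: parental CHO cells / Compound: single nominal dose of 5.6 µM per compound / Signal: Fluo-8 fluorescence / Replicates: singlicate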
OX1R antag-2: human HCRTR1 antagonism; inhibition, % at 5 µM; CHO/OX1R cells, Fluo-8 calcium fluorescence, orexin A; O43613; hit rate 0.43% among 330,000;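 active = inhibition above its plate's threshold, mean inhibition of all tested compounds on the plate plus 3 SD, cut at about 37% in these data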;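 also: 0% = orexin A challenge wells and 100% = SB-334867-A antagonist wells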
TAAR1 nonsel count: nonselective antagonism, TAAR1 counter-screen; inhibition, % at 3 µM; hit rate 77% among 2,400; counterscreen cell line, calcium fluorescence, antagonist mode; shares compounds with TAAR1 antag; in the data active = inhibition above about 22%;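 also: CHO-Ga16 host cells stimulated with ATP at an EC80 level; 0% = agonist EC80 plus vehicle and 100% = vehicle without agonist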
TAAR1 antag conf: confirmation of human TAAR1 antagonists; hit rate 40% among 2,400; TAAR1-expressing cells, fluorescence antagonist read-out; shares compounds with TAAR1 antag; inhibition, % at 3 µM; in the data active = inhibition above about 49%;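 also: CHO-Ga16 host cells challenged with agonist PEA near its EC80; 0% = agonist at EC80 plus vehicle and 100% = vehicle with no agonist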
Ga16 nonsel ag: nonselective Ga16 agonism, counter-screen; activation, % at 3 µM; shares compounds with TAAR1 antag; AID 651953; Ga16-expressing cells, calcium fluorescence, agonist counterscreen; hit rate 18% among 2,400; in the data active = activation above about 12%;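 also: 0% = vehicle wells and 100% = saturating stimulus response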
TAAR1 ag count: activates human TAAR1 in antagonist counter-screen; shares compounds with TAAR1 antag; hTAAR1 cell line, fluorescence activation, agonist mode; activation, % at 3 µM; hit rate 2% among 2,400; AID 651955; in the data active = activation above about 37%;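 also: CHO cells stably expressing TAAR1 with calcium dye readout; 0% = DMSO vehicle and 100% = full agonist response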
The depositor's hits bear a star; . = no result shown.

SMILES	TAAR1 antag	GPR7 antag	TAAR1 agonist	OX1R antag-1	CHO parental Ca	OX1R antag-2	TAAR1 nonsel count	TAAR1 antag conf	Ga16 nonsel ag	TAAR1 ag count
NCCCC[C@@H]1NC(=O)[C@H](CCC(=O)O)NC(=O)c2cc([N+](=O)[O-])cc(I)c2SC[C@@H](C(=O)NCC(N)=O)NC1=O	2	-10	0	42	1	-3	.	.	.	.
CC(C)(C)c1nnc(N/N=C/c2ccccc2O)n(N)c1=O	59*	2	25	22	-9	-11	42*	64*	19*	17
COC(=O)C[C@@H]1CC[C@@H](NS(=O)(=O)c2ccc(OC)cc2)[C@@H](CO)O1	-16	.	4	.	.	.	.	.	.	.
CCOc1ccc(NC(=O)CCN2C(=O)C3CCCCC3C2=O)cc1OCC (stereo not drawn)	5	.	1	-2	-21	-28	.	.	.	.
COC(=O)c1nccnc1N	103*	.	-2	.	.	.	3	1	1	3
CCC(C)c1ccc(NC(=O)COc2c(F)c(F)c(C(F)(F)F)c(F)c2F)cc1 (stereo not drawn)	51*	-13	1	11	-1	-32	14	17	1	2
O=C(CSc1nc(-c2ccccc2)cs1)NC(=O)NCc1ccco1	54*	-15	7	15	-9	-13	30*	42	5	2
CCN1CCN(Cc2ccc(NC(=O)c3cccc(-c4ccc5nc(NC(=O)C6CC6)sc5n4)c3)cc2C(F)(F)F)CC1	66*	.	17	.	.	.	44*	60*	11	12
CC(C)NC(=O)OC[C@@H]1CSCCS(=O)(=O)N1	10	.	2	.	.	.	.	.	.	.
CC(C)(C)c1ccc(C#C[C@@H]2C=C[C@H](O)[C@@H](COC(=O)Nc3ccccc3)O2)cc1	51*	.	14	.	.	.	26*	29	4	14
CC(C)C[C@@H]1Cc2[nH][nH]c(=O)c2[C@H](C(C)C)O1	0	.	-1	.	.	.	.	.	.	.
COc1ccc(-c2csc(N3CCN(c4cc5c(cc4Cl)nc(-c4ccncc4)n5CCOCCO)CC3)n2)cc1	50*	-1	13	18	-19	-21	34*	33	8	0
Cc1ccc(-c2nn(-c3cccc(F)c3)cc2CNCc2cccnc2)o1	66*	-9	9	14	-15	-26	31*	43	7	11
O=S(=O)(c1ccc(NC(=S)NN=Cc2ccccc2O)cc1)N1CCCCC1	90*	.	13	.	.	.	40*	89*	11	34
Cc1cc(-c2nc3cccnc3s2)ccc1NS(=O)(=O)c1cccs1	63*	-16	0	12	-12	8	16	34	3	0
COCCNC(=O)c1[nH]c(C(F)(F)F)nc1-c1ccccc1	-13	.	0	.	.	.	.	.	.	.
CC(=O)c1c(C)[nH]c(C(=O)COC(=O)CN(C)S(=O)(=O)c2ccc(Cl)cc2)c1C	53*	-10	23	27	-7	-15	40*	42	18*	11
CC(C)C(=O)NC(=S)Nc1ccccc1N1CCN(C(=O)c2ccc(Cl)cc2)CC1	81*	-14	17	2	-25	-30	38*	58*	14*	15
CC(=O)Nc1cc([N+](=O)[O-])ccc1OCc1ccccc1	-8	.	1	.	.	.	.	.	.	.
Cc1cc(C(=O)COC(=O)Cn2c(C(F)(F)F)nc3ccccc32)c(C)n1Cc1ccco1	51*	4	10	12	-32	-27	17	26	10	13
COc1ccccc1N=c1oc2cc(O)ccc2cc1C(=O)NCC1CCCO1 (stereo not drawn)	20	11	12	20	-4	2	.	.	.	.
Nc1ncnc(Sc2ccc(Cl)cc2)c1[N+](=O)[O-]	-12	10	9	29	6	0	.	.	.	.
CCc1ccc(NC(=O)C2CCN(c3ncnc4c3nc3n4CCCCC3)CC2)cc1	-12	-12	-1	-5	-24	-3	.	.	.	.
COc1cccc(-c2nc(NC3CCCC3)c3ccccc3n2)c1O	61*	-37	8	30	-6	11	22*	53*	8	12
CN(C)S(=O)(=O)n1cc(/C=C(\NC(=O)c2ccccc2Cl)C(=O)NCCN2CCOCC2)c2ccccc21	73*	-9	21	23	-23	-25	24*	44	11	12
SMILES	TAAR1 antag	GPR7 antag	TAAR1 agonist	OX1R antag-1	CHO parental Ca	OX1R antag-2	TAAR1 nonsel count	TAAR1 antag conf	Ga16 nonsel ag	TAAR1 ag count
CSc1nc2nccc(-c3ccc(Oc4ccccc4)cc3)n2n1	56*	-7	11	12	-4	-35	16	22	2	10
CCN1C(=O)C(CC(=O)Nc2ccc(OC)cc2)N(CCCN2CCN(c3ccc(F)cc3)CC2)C1=S (stereo not drawn)	66*	9	27	11	-19	-12	32*	45	17*	15
Cc1ccc(S(=O)(=O)Nc2ccccc2OC(C(=O)OC(C)(C)C)C(=O)OC(C)(C)C)cc1	-5	.	-1	.	.	.	.	.	.	.
CC(=O)c1ccccc1NC(=O)COC(=O)c1cc(C)oc1C	54*	.	34	11	-3	-27	4	10	0	5
O=C(NCCCCC(NC(=O)c1ccccc1)C(=O)O)OCc1ccccc1 (stereo not drawn)	5	.	1	.	.	.	.	.	.	.
O=C(c1ccco1)N1CCN(C(=O)N2CCCCC2)CC1	19	-3	2	13	6	-1	.	.	.	.
O=C(Nc1ccccc1)C(=O)Nc1cccnc1	-3	3	5	3	-4	-12	.	.	.	.
CS(=O)(=O)N(CC(=O)N/N=C/c1cccc2c1OCCO2)c1ccccc1Br	9	9	5	11	-23	-17	.	.	.	.
CC1=C(C(=O)N2CCCCCC2)CC(CC(=O)NCCc2ccccn2)C(=O)N1Cc1ccc(C(C)(C)C)cc1 (stereo not drawn)	-11	.	7	.	.	.	.	.	.	.
CCc1ccc(S(=O)(=O)/N=C2\C=C(NS(=O)(=O)c3ccccc3)C(=O)c3ccccc32)cc1	-11	-8	-3	.	.	.	.	.	.	.
Cc1ccc(S(C)(=O)=O)cc1C(=O)NC(C)C1CC2CCC1C2 (stereo not drawn)	-20	2	9	3	-10	-43	.	.	.	.
COc1ccccc1N(CC(=O)NCCSCc1ccc(C)cc1)S(=O)(=O)c1ccccc1	84*	16	1	60*	4	11	27*	51*	4	1
